Measurements published in ChEMBL document CHEMBL1667774, “Synthesis and evaluation of a class of new coumarin triazole derivatives as potential antimicrobial agents” (2011).
Values after ≈ are worked out from the molar mass of the structure shown.

How the values were obtained:
[1] = test system: Shigella dysenteriae; test: Antimicrobial activity against Shigella dysenteriae ATCC 49550 by twofold broth dilution method; type: functional
How it was run: (§1)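 Antibacterial MIC, determined by two-fold serial broth dilution following the NCCLS-recommended method. Clinical antimicrobial drugs were run alongside as positive controls.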

[2] = test system: Candida albicans; test: Antifungal activity against Candida albicans ATCC 76615 by twofold broth dilution method; type: functional
How it was run: (§2)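 Two-fold broth dilution in 96-well micro-test plates, following NCCLS recommendations. Enoxacin and Chloromycin served as positive controls for bacteria, and Fluconazole for fungi. The read-out is the MIC in µg/mL.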

[3] = test system: Proteus vulgaris; test: Antimicrobial activity against Proteus vulgaris ATCC 6896 by twofold broth dilution method; type: functional; how it was run: as §2
[4] = test system: Staphylococcus aureus; test: Antimicrobial activity against Staphylococcus aureus ATCC 25923 by twofold broth dilution method; type: functional; how it was run: as §2
[5] = test system: Bacillus subtilis; test: Antimicrobial activity against Bacillus subtilis ATCC 6633 by twofold broth dilution method; type: functional; how it was run: as §2
[6] = test system: Staphylococcus aureus; test: Antimicrobial activity against methicillin-resistant Staphylococcus aureus N 315 by twofold broth dilution method; type: functional; how it was run: as §1
[7] = test system: Escherichia coli; test: Antimicrobial activity against Escherichia coli ATCC 25922 by twofold broth dilution method; type: functional; how it was run: as §2
[8] = test system: Micrococcus luteus; test: Antimicrobial activity against Micrococcus luteus ATCC 4698 by twofold broth dilution method; type: functional; how it was run: as §2
[9] = test system: Saccharomyces cerevisiae; test: Antifungal activity against Saccharomyces cerevisiae ATCC 9763 by twofold broth dilution method; type: functional; how it was run: as §2
[10] = test system: Aspergillus fumigatus; test: Antifungal activity against Aspergillus fumigatus ATCC 96918 by twofold broth dilution method; type: functional; how it was run: as §2
[11] = test system: Salmonella typhi; test: Antimicrobial activity against Salmonella typhi ATCC 9484 by twofold broth dilution method; type: functional, Salmonella enterica subsp. enterica serovar Typhi; conditions: Salmonella enterica; how it was run: as §1

Row | SMILES | MIC [1] | MIC [2] | MIC [3] | MIC [4] | MIC [5] | MIC [6] | MIC [7] | MIC [8] | MIC [9] | MIC [10] | MIC [11]
1 | Cc1cc(=O)oc2cc(O)cc(O)c12 [5,7-DIHYDROXY-4-METHYLCOUMARIN] | 256 µg/mL (≈ 1330 µM) | 64 µg/mL (≈ 333 µM) | 128 µg/mL (≈ 666 µM) | 32 µg/mL (≈ 167 µM) | 64 µg/mL (≈ 333 µM) | 64 µg/mL (≈ 333 µM) | 128 µg/mL (≈ 666 µM) | 64 µg/mL (≈ 333 µM) | 256 µg/mL (≈ 1330 µM) | 256 µg/mL (≈ 1330 µM) | 256 µg/mL (≈ 1330 µM)
2 | Cc1cc(=O)oc2cc(OCc3ccc(COc4ccc5c(C)cc(=O)oc5c4)cc3)ccc12 | > 512 µg/mL | > 512 µg/mL | > 512 µg/mL | > 512 µg/mL | > 512 µg/mL | > 512 µg/mL | > 512 µg/mL | > 512 µg/mL | 512 µg/mL (≈ 1130 µM) | > 512 µg/mL | > 512 µg/mL
3 | Cc1cc(=O)oc2cc(OCCCCCCOc3ccc4c(C)cc(=O)oc4c3)ccc12 | 512 µg/mL (≈ 1180 µM) | 512 µg/mL (≈ 1180 µM) | 256 µg/mL (≈ 589 µM) | 256 µg/mL (≈ 589 µM) | 128 µg/mL (≈ 295 µM) | 512 µg/mL (≈ 1180 µM) | 256 µg/mL (≈ 589 µM) | 128 µg/mL (≈ 295 µM) | 256 µg/mL (≈ 589 µM) | 512 µg/mL (≈ 1180 µM) | 512 µg/mL (≈ 1180 µM)
4 | Cc1cc(=O)oc2cc(OCc3ccc(Cn4cncn4)cc3)ccc12 | 64 µg/mL (≈ 184 µM) | 32 µg/mL (≈ 92.1 µM) | 64 µg/mL (≈ 184 µM) | 32 µg/mL (≈ 92.1 µM) | 32 µg/mL (≈ 92.1 µM) | 64 µg/mL (≈ 184 µM) | 64 µg/mL (≈ 184 µM) | 32 µg/mL (≈ 92.1 µM) | 64 µg/mL (≈ 184 µM) | 64 µg/mL (≈ 184 µM) | 64 µg/mL (≈ 184 µM)
5 | Cc1cc(=O)oc2cc(OCCCCn3cncn3)cc(OCCCCn3cncn3)c12 | 1 µg/mL (≈ 2.28 µM) | 1 µg/mL (≈ 2.28 µM) | 2 µg/mL (≈ 4.56 µM) | 1 µg/mL (≈ 2.28 µM) | 2 µg/mL (≈ 4.56 µM) | 2 µg/mL (≈ 4.56 µM) | 1 µg/mL (≈ 2.28 µM) | 1 µg/mL (≈ 2.28 µM) | 2 µg/mL (≈ 4.56 µM) | 4 µg/mL (≈ 9.12 µM) | 1 µg/mL (≈ 2.28 µM)
6 | Cc1cc(=O)oc2cc(OCCCCBr)cc(OCCCCBr)c12 | 256 µg/mL (≈ 554 µM) | 128 µg/mL (≈ 277 µM) | 256 µg/mL (≈ 554 µM) | 256 µg/mL (≈ 554 µM) | 128 µg/mL (≈ 277 µM) | 512 µg/mL (≈ 1110 µM) | 512 µg/mL (≈ 1110 µM) | 256 µg/mL (≈ 554 µM) | 256 µg/mL (≈ 554 µM) | 256 µg/mL (≈ 554 µM) | 256 µg/mL (≈ 554 µM)
7 | Cc1cc(=O)oc2cc(OCCCCCBr)ccc12 | 256 µg/mL (≈ 787 µM) | 128 µg/mL (≈ 394 µM) | 512 µg/mL (≈ 1570 µM) | 128 µg/mL (≈ 394 µM) | 128 µg/mL (≈ 394 µM) | 256 µg/mL (≈ 787 µM) | 512 µg/mL (≈ 1570 µM) | 256 µg/mL (≈ 787 µM) | 512 µg/mL (≈ 1570 µM) | 256 µg/mL (≈ 787 µM) | 512 µg/mL (≈ 1570 µM)
8 | Cc1cc(=O)oc2cc(O)ccc12 [HYMECROMONE] | 512 µg/mL (≈ 2910 µM) | 64 µg/mL (≈ 363 µM) | 256 µg/mL (≈ 1450 µM) | 32 µg/mL (≈ 182 µM) | 32 µg/mL (≈ 182 µM) | 64 µg/mL (≈ 363 µM) | 128 µg/mL (≈ 727 µM) | 32 µg/mL (≈ 182 µM) | 128 µg/mL (≈ 727 µM) | 128 µg/mL (≈ 727 µM) | 128 µg/mL (≈ 727 µM)
9 | Cc1cc(=O)oc2cc(OCCCCCCBr)ccc12 | 512 µg/mL (≈ 1510 µM) | 256 µg/mL (≈ 755 µM) | 256 µg/mL (≈ 755 µM) | 64 µg/mL (≈ 189 µM) | 128 µg/mL (≈ 377 µM) | 256 µg/mL (≈ 755 µM) | 512 µg/mL (≈ 1510 µM) | 64 µg/mL (≈ 189 µM) | 256 µg/mL (≈ 755 µM) | 512 µg/mL (≈ 1510 µM) | 256 µg/mL (≈ 755 µM)
10 | CCn1cc(C(=O)O)c(=O)c2cc(F)c(N3CCNCC3)nc21 [ENOXACIN] | 1 µg/mL (≈ 3.12 µM) |  | 1 µg/mL (≈ 3.12 µM) | 1 µg/mL (≈ 3.12 µM) | 1 µg/mL (≈ 3.12 µM) | 4 µg/mL (≈ 12.5 µM) | 1 µg/mL (≈ 3.12 µM) | ≤ 1 µg/mL |  |  | 2 µg/mL (≈ 6.24 µM)
11 | Cc1cc(=O)oc2cc(OCc3ccc(CBr)cc3)cc(OCc3ccc(CBr)cc3)c12 | 512 µg/mL (≈ 917 µM) | 256 µg/mL (≈ 459 µM) | 512 µg/mL (≈ 917 µM) | 256 µg/mL (≈ 459 µM) | 128 µg/mL (≈ 229 µM) | 512 µg/mL (≈ 917 µM) | 512 µg/mL (≈ 917 µM) | 256 µg/mL (≈ 459 µM) | 256 µg/mL (≈ 459 µM) | 256 µg/mL (≈ 459 µM) | 256 µg/mL (≈ 459 µM)
12 | Cc1cc(=O)oc2cc(OCc3ccc(Cn4cncn4)cc3)cc(OCc3ccc(Cn4cncn4)cc3)c12.Cl | 16 µg/mL | 8 µg/mL | 16 µg/mL | 8 µg/mL | 16 µg/mL | 16 µg/mL | 8 µg/mL | 16 µg/mL | 16 µg/mL | 16 µg/mL | 16 µg/mL
13 | Cc1cc(=O)oc2cc(OCCCCCCBr)cc(OCCCCCCBr)c12 | 512 µg/mL (≈ 988 µM) | 128 µg/mL (≈ 247 µM) | 512 µg/mL (≈ 988 µM) | 256 µg/mL (≈ 494 µM) | 128 µg/mL (≈ 247 µM) | 512 µg/mL (≈ 988 µM) | 512 µg/mL (≈ 988 µM) | 128 µg/mL (≈ 247 µM) | 128 µg/mL (≈ 247 µM) | 128 µg/mL (≈ 247 µM) | 512 µg/mL (≈ 988 µM)
14 | Cc1cc(=O)oc2cc(OCCCCOc3ccc4c(C)cc(=O)oc4c3)ccc12 | 512 µg/mL (≈ 1260 µM) | 512 µg/mL (≈ 1260 µM) | 256 µg/mL (≈ 630 µM) | 128 µg/mL (≈ 315 µM) | 128 µg/mL (≈ 315 µM) | 512 µg/mL (≈ 1260 µM) | 256 µg/mL (≈ 630 µM) | 128 µg/mL (≈ 315 µM) | 256 µg/mL (≈ 630 µM) | 512 µg/mL (≈ 1260 µM) | 256 µg/mL (≈ 630 µM)
15 | O=C(N[C@H](CO)[C@H](O)c1ccc([N+](=O)[O-])cc1)C(Cl)Cl [CHLORAMPHENICOL] | 4 µg/mL (≈ 12.4 µM) |  | 8 µg/mL (≈ 24.8 µM) | 4 µg/mL (≈ 12.4 µM) | 8 µg/mL (≈ 24.8 µM) | 16 µg/mL (≈ 49.5 µM) | 8 µg/mL (≈ 24.8 µM) | ≤ 4 µg/mL |  |  | 4 µg/mL (≈ 12.4 µM)
16 | OC(Cn1cncn1)(Cn1cncn1)c1ccc(F)cc1F [FLUCONAZOLE] |  | 1 µg/mL (≈ 3.27 µM) |  |  |  |  |  |  | 2 µg/mL (≈ 6.53 µM) | 128 µg/mL (≈ 418 µM) | 
